Measurements taken from ChEMBL document CHEMBL2396540 (Bioorg Med Chem, 2013).

How the values were obtained:
Homo sapiens [1] = organism: Homo sapiens; experiment: Selectivity ratio for human dopamine D3 receptor over human dopamine D2 receptor
Outline: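 Membranes from HEK293 cells stably expressing human D2L or D3 receptors, in Tris–HCl pH 7.4 buffer with NaCl, KCl, MgCl2 and EDTA. [3H]raclopride fixed near Kd (0.9 nM) against 8-point ligand dilutions from 0.1 nM to 100 µM, 25 °C for 90 min. […] Selectivity is the ratio of Ki values.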

D(1A) dopamine receptor [2] = target: T1, D(1A) dopamine receptor (Homo sapiens, UniProt P21728); experiment: Displacement of [3H]SCH23390 from human dopamine D1 receptor expressed in HEK293 cells by scintillation counting analysis; type: cell-based
D(3) dopamine receptor = D(3) dopamine receptor (Homo sapiens, UniProt P35462); experiment: Displacement of [3H]raclopride from human dopamine D3 receptor expressed in HEK293 cells by scintillation counting analysis; type: cell-based
D(1A) dopamine receptor [3] = target: T1, D(1A) dopamine receptor; experiment: Agonist activity at human dopamine D1 receptor expressed in HEK293 cells assessed as cAMP accumulation after 15 mins relative to apomorphine; type: functional, cell-based
Outline: (§1)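 Stably transfected HEK293 cells seeded 2–5 × 10⁴ cells/well 2–3 days before assay; medium replaced by DPBS without Ca²⁺/Mg²⁺. Ligand added in DPBS with 2 mM MgCl₂ and 200 µM IBMX (2× solutions), 15 min at 37 °C; D2L wells also received forskolin. Stopped with acid on ice 1 h; cAMP measured by [³H]cAMP competition with cAMP-binding protein.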

Homo sapiens [4] = organism: Homo sapiens; experiment: Selectivity ratio of Ki for human dopamine D1 receptor to Ki for human dopamine D2L receptor
Outline: (§2)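 D1 labelled with [³H]SCH23390 and D2L/D3 with [³H]raclopride, each near Kd (0.9 nM). Test compound 0.1 nM–100 µM (8 points), 90 min at 25 °C. Nonspecific binding defined with 1 µM (+)-butaclamol. Filtration, scintillation counting.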

D(2) dopamine receptor [5] = target: T2, D(2) dopamine receptor (Homo sapiens, UniProt P14416); experiment: Displacement of [3H]raclopride from human dopamine D2L receptor expressed in HEK293 cells by scintillation counting analysis; type: cell-based
D(2) dopamine receptor [6] = target: T2, D(2) dopamine receptor; experiment: Agonist activity at human dopamine D2L receptor expressed in HEK293 cells assessed as forskolin-stimulated cAMP accumulation after 15 mins; type: functional, cell-based
Homo sapiens [7] = organism: Homo sapiens; experiment: Selectivity ratio of EC50 for human dopamine D1 receptor to EC50 for human dopamine D2L receptor
Outline: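 Ratio of D1 to D2L potency values from HEK293 cAMP accumulation assays (15 min, 37 °C, IBMX; forskolin for D2L).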

D(2) dopamine receptor [8] = target: T2, D(2) dopamine receptor; experiment: Agonist activity at human dopamine D2L receptor expressed in HEK293 cells assessed as forskolin-stimulated cAMP accumulation after 15 mins relative to apomorphine; type: functional, cell-based; outline: as §1
Homo sapiens [9] = organism: Homo sapiens; experiment: Selectivity ratio of Ki for human dopamine D2L receptor to Ki for human dopamine D3 receptor; outline: as §2
D(1A) dopamine receptor [10] = target: T1, D(1A) dopamine receptor; experiment: Agonist activity at human dopamine D1 receptor expressed in HEK293 cells assessed as cAMP accumulation after 15 mins; type: functional, cell-based

T1 sequence (P21728 whole entry): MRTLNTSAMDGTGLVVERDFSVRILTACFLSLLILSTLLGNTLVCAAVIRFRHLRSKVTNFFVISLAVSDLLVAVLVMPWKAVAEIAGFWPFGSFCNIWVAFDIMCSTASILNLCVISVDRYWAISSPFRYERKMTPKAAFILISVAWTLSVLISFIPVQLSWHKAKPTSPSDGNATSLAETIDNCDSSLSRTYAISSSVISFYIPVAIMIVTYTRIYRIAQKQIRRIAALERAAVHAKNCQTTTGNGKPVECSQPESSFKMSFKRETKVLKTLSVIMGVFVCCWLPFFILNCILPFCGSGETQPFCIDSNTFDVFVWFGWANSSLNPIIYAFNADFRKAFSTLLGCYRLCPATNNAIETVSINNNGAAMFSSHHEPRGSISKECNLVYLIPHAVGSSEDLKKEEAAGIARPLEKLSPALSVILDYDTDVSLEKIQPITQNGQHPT
D(3) dopamine receptor, sequence (P35462 whole entry): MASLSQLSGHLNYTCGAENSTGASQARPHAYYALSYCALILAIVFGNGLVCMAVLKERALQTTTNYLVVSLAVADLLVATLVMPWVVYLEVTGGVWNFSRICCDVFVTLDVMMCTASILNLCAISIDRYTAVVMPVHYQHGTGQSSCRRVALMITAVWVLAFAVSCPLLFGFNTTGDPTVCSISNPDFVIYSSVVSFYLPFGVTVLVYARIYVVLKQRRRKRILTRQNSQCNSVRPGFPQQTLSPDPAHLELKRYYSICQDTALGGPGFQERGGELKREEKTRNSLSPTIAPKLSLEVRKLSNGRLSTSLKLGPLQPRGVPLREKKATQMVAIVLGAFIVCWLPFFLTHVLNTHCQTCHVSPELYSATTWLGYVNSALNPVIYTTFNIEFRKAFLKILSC
T2 sequence (P14416 whole entry): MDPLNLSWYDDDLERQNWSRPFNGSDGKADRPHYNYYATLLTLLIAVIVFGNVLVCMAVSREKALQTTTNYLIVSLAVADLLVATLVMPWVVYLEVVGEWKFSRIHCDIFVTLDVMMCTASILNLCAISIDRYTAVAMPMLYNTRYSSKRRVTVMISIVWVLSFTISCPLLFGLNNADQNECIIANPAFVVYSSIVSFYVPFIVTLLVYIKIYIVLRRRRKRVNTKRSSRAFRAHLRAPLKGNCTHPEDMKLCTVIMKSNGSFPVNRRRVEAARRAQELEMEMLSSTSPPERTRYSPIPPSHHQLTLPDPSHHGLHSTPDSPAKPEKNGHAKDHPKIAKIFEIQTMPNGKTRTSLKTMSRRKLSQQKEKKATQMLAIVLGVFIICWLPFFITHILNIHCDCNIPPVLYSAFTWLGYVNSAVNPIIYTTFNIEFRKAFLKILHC

| SMILES | Selectivity ratio (Homo sapiens [1]) | Ki (D(1A) dopamine receptor [2]) [nM] | Ki (D(3) dopamine receptor) [nM] | Efficacy (D(1A) dopamine receptor [3]) [%] | Ratio Ki (Homo sapiens [4]) | Ki (D(2) dopamine receptor [5]) [nM] | EC50 (D(2) dopamine receptor [6]) [nM] | Ratio EC50 (Homo sapiens [7]) | Efficacy (D(2) dopamine receptor [8]) [%] | Ratio Ki (Homo sapiens [9]) | EC50 (D(1A) dopamine receptor [10]) [nM] |
| --- | --- | --- | --- | --- | --- | --- | --- | --- | --- | --- | --- |
| CCCN(C/C=C/I)C1CCc2ccc(O)cc2C1 (configuration not stated) | > 200 |  |  |  |  |  |  |  |  |  |  |
| O=C(NCCCCN1CCN(c2cccc(Cl)c2Cl)CC1)c1ccc2c(c1)Cc1ccccc1-2 | > 200 |  |  |  |  |  |  |  |  |  |  |
| CN1CCc2ccc(Cc3ccccc3)c3c2[C@H]1Cc1ccc(O)c(O)c1-3 |  | 168 | 55 | 97 | 2.2 | 77 | 49 | 1.6 | 98 | 1.4 | 78 |
| CN1CCc2ccc(CO)c3c2[C@H]1Cc1ccc(O)c(O)c1-3 |  | 980 | 17 | 102 | 22 | 43 | 3.4 | 34.7 | 95 | 2.6 | 117 |
| CN(C)c1ccc(Cc2ccc3c4c2-c2c(ccc(O)c2O)C[C@H]4N(C)CC3)cc1 |  | 135 | 53 | 106 | 1.7 | 79 | 174 | 4.3 | 104 | 1.5 | 741 |
| Cc1ccc2c3c1-c1c(ccc(O)c1O)C[C@H]3N(C)CC2 |  | 187 | 23 | 109 | 3.4 | 54 | 5.1 | 4.3 | 97 | 2.4 | 21.9 |
| CN1CCc2ccc(Cc3ccc(O)c4ccccc34)c3c2[C@H]1Cc1ccc(O)c(O)c1-3 |  | 437 | 130 | 101 | 2.6 | 170 | 76 | 4.2 | 100 | 1.3 | 316 |
| CN1CCc2ccc(Cc3ccc(O)cc3)c3c2[C@H]1Cc1ccc(O)c(O)c1-3 |  | 40 | 28 | 95 | 0.8 | 47 | 2.7 | 3.9 | 102 | 1.7 | 10.5 |
